According to ChEMBL document CHEMBL1156973, “(-)-Carbodine: enantiomeric synthesis and in vitro antiviral activity against various strains of influenza virus including H5N1 (avian influenza) and novel 2009 H1N1 (swine flu)” (Bioorg Med Chem Lett, 2010):

How the values were obtained:
[1] = Antiviral activity against Influenza A virus Solomon Islands/03/2006/H1N1 infected MDCK cells assessed as inhibition of virus-induced cytopathic effect after 3 days; type: functional, organism-based, Influenza A virus (A/Solomon Islands/3/2006(H1N1)); details: mdck
Procedure, shortened: (§1)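 Triplicate MDCK (ATCC CCL-34) wells got serial dilutions of compound. They were then inoculated with ≤300 CCID50, enough for ~100% CPE in control wells within 3 days, using the same inoculum for all replicates. CPE was scored visually. EC50 is the concentration reducing CPE by 50%, as the mean of triplicates.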

[2] = Selectivity ratio of IC50 for MDCK cells to EC50 for inhibition of virus-induced cytopathic effect of Influenza A virus Duck/MN/1525/81/H5N1; type: cell-based; details: dog, mdck
Procedure, shortened: (§2)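 IC50 (50% inhibition of uninfected MDCK cells) divided by EC50 (concentration reducing virus-induced CPE by 50%, scored visually), both from replicate serial-dilution assays.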

[3] = Selectivity ratio of IC50 for MDCK cells to EC50 for Influenza A virus Wisconsin/67/2005/H3N2 by neutral red dye uptake assay; type: ADME, cell-based; details: dog, mdck
Procedure, shortened: (§3)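 Neutral red uptake in MDCK cells: IC50 (50% inhibition of uninfected cells) divided by EC50 (50% inhibition of virus effect), both from replicate serial-dilution assays.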

Influenza A virus [4] = assay: Antiviral activity against Influenza A virus Vietnam/1203/ 2004H/H5N1 infected MDCK cells assessed as inhibition of virus-induced cytopathic effect after 3 days; type: functional, organism-based, A/Viet Nam/1203/2004(H5N1); details: mdck
H5N1 subtype [5] = assay: Antiviral activity against Influenza A virus Duck/MN/1525/81/H5N1 infected MDCK cells assessed as inhibition of virus-induced cytopathic effect after 3 days; type: functional, organism-based, Influenza A virus (A/duck/Minnesota/1525/1981(H5N1)); details: mdck
H5N1 subtype [6] = assay: Antiviral activity against Influenza A virus Hong Kong/213/2003/H5N1 infected MDCK cells after 3 days by virus yield reduction assay; type: functional, Influenza A virus (A/Hong Kong/213/2003(H5N1))
Influenza A virus [7] = assay: Antiviral activity against Influenza A virus Wisconsin/67/2005/H3N2 infected MDCK cells after 3 days by virus yield reduction assay; type: functional, Influenza A virus (A/Wisconsin/67/2005(H3N2))
Procedure, shortened: (§4)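 Yield reduction assay: MDCK cells got serial compound dilutions and ≤300 CCID50 virus, in triplicate. Progeny virus was titrated. EC90 is the concentration reducing the infectious titer by 90%, as the mean of triplicates.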

Influenza A virus [8] = assay: Antiviral activity against Influenza A virus California/07/2009 /H1N1 infected MDCK cells assessed as inhibition of virus-induced cytopathic effect after 3 days; type: functional, organism-based, A/California/07/2009(H1N1); details: mdck
Influenza B virus [9] = assay: Antiviral activity against Influenza B virus Malaysia/2506/2004 infected MDCK cells assessed as inhibition of virus-induced cytopathic effect after 3 days; type: functional, organism-based, B/Malaysia/2506/2004; details: mdck; procedure, shortened: as §1
[10] = system: Influenza A virus (A/Puerto Rico/8/1934(H1N1)); assay: Antiviral activity against Influenza A virus Solomon Islands/03/2006/H1N1 infected MDCK cells after 42 to 46 hrs by neutral red dye uptake assay; type: functional, organism-based, Influenza A virus (A/Solomon Islands/3/2006(H1N1)); details: mdck
Procedure, shortened: (§5)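 Triplicate MDCK wells got serial compound dilutions, then ≤300 CCID50 of virus, with the same inoculum for all replicates. Antiviral effect was read by neutral red dye uptake. EC50 is the concentration giving 50% inhibition of the virus effect, as the mean of triplicates.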

H5N1 subtype [11] = assay: Antiviral activity against Influenza A virus Duck/MN/1525/81/H5N1 infected MDCK cells after 42 to 46 hrs by neutral red dye uptake assay; type: functional, organism-based, Influenza A virus (A/duck/Minnesota/1525/1981(H5N1)); details: mdck
Influenza B virus [12] = assay: Antiviral activity against Influenza B virus Malaysia/2506/2004 infected MDCK cells after 42 to 46 hrs by neutral red dye uptake assay; type: functional, organism-based, B/Malaysia/2506/2004; details: mdck; procedure, shortened: as §5
[13] = Selectivity ratio of IC50 for MDCK cells to EC50 for Influenza B virus Malaysia/2506/2004 by neutral red dye uptake assay; type: ADME, cell-based; details: dog, mdck; procedure, shortened: as §3
Influenza A virus [14] = assay: Antiviral activity against Influenza A virus Wisconsin/67/2005/H3N2 infected MDCK cells assessed as inhibition of virus-induced cytopathic effect after 3 days; type: functional, organism-based, Influenza A virus (A/Wisconsin/67/2005(H3N2)); details: mdck; procedure, shortened: as §1
[15] = Selectivity ratio of IC50 for MDCK cells to EC50 for inhibition of virus-induced cytopathic effect of Influenza A virus Vietnam/1203/ 2004H/H5N1; type: cell-based; details: dog, mdck; procedure, shortened: as §2
[16] = Selectivity ratio of IC50 for MDCK cells to EC50 for Influenza A virus Duck/MN/1525/81/H5N1 by neutral red dye uptake assay; type: ADME, cell-based; details: dog, mdck; procedure, shortened: as §3
[17] = Selectivity ratio of IC50 for MDCK cells to EC50 for inhibition of virus-induced cytopathic effect of Influenza A virus Wisconsin/67/2005/H3N2; type: cell-based; details: dog, mdck; procedure, shortened: as §2
[18] = Selectivity ratio of IC50 for MDCK cells to EC50 for inhibition of virus-induced cytopathic effect of Influenza A virus Gull/PA/4175/83/H5N1; type: cell-based; details: dog, mdck; procedure, shortened: as §2
H5N1 subtype [19] = assay: Antiviral activity against Influenza A virus Hong Kong/213/2003/H5N1 infected MDCK cells after 42 to 46 hrs by neutral red dye uptake assay; type: functional, organism-based, Influenza A virus (A/Hong Kong/213/2003(H5N1)); details: mdck
[20] = Selectivity ratio of IC50 for MDCK cells to EC50 for Influenza A virus Solomon Islands/03/2006/H1N1 by neutral red dye uptake assay; type: ADME, cell-based; details: dog, mdck; procedure, shortened: as §3
[21] = Selectivity ratio of IC50 for MDCK cells to EC50 for inhibition of virus-induced cytopathic effect of Influenza A virus California/07/2009 /H1N1; type: cell-based; details: dog, mdck; procedure, shortened: as §2
[22] = system: Influenza A virus (A/Puerto Rico/8/1934(H1N1)); assay: Antiviral activity against Influenza A virus Solomon Islands/03/2006/H1N1 infected MDCK cells after 3 days by virus yield reduction assay; type: functional, Influenza A virus (A/Solomon Islands/3/2006(H1N1)); procedure, shortened: as §4
[23] = Selectivity ratio of IC50 for MDCK cells to EC90 for Influenza A virus Duck/MN/1525/81/H5N1 by virus yield reduction assay; type: ADME, cell-based; details: dog, mdck
Procedure, shortened: (§6)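 IC50 (50% inhibition of uninfected MDCK cells) divided by EC90 (concentration reducing the infectious virus titer by 90% in the yield reduction assay).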

[24] = Selectivity ratio of IC50 for MDCK cells to EC50 for Influenza A virus California/07/2009 /H1N1 by neutral red dye uptake assay; type: ADME, cell-based; details: dog, mdck; procedure, shortened: as §3
[25] = Selectivity ratio of IC50 for MDCK cells to EC90 for Influenza B virus Malaysia/2506/2004 by virus yield reduction assay; type: ADME, cell-based; details: dog, mdck; procedure, shortened: as §6
[26] = Selectivity ratio of IC50 for MDCK cells to EC50 for Influenza A virus Hong Kong/213/2003/H5N1 by neutral red dye uptake assay; type: ADME, cell-based; details: dog, mdck; procedure, shortened: as §3
[27] = Selectivity ratio of IC50 for MDCK cells to EC90 for Influenza A virus Wisconsin/67/2005/H3N2 by virus yield reduction assay; type: ADME, cell-based; details: dog, mdck; procedure, shortened: as §6
H5N1 subtype [28] = assay: Antiviral activity against Influenza A virus Duck/MN/1525/81/H5N1 infected MDCK cells after 3 days by virus yield reduction assay; type: functional, Influenza A virus (A/duck/Minnesota/1525/1981(H5N1))
[29] = Selectivity ratio of IC50 for MDCK cells to EC90 for Influenza A virus California/07/2009 /H1N1 by virus yield reduction assay; type: ADME, cell-based; details: dog, mdck; procedure, shortened: as §6
H5N1 subtype [30] = assay: Antiviral activity against Influenza A virus Gull/PA/4175/83/H5N1 infected MDCK cells assessed as inhibition of virus-induced cytopathic effect after 3 days; type: functional, organism-based, Influenza A virus (A/gull/Pennsylvania/4175/83(H5N1)); details: mdck
Influenza A virus [31] = assay: Antiviral activity against Influenza A virus California/07/2009 /H1N1 infected MDCK cells after 42 to 46 hrs by neutral red dye uptake assay; type: functional, organism-based, A/California/07/2009(H1N1); details: mdck
Influenza B virus [32] = assay: Antiviral activity against Influenza B virus Malaysia/2506/2004 infected MDCK cells after 3 days by virus yield reduction assay; type: functional, B/Malaysia/2506/2004; procedure, shortened: as §4
Influenza A virus [33] = assay: Antiviral activity against Influenza A virus Vietnam/1203/ 2004H/H5N1 infected MDCK cells after 3 days by virus yield reduction assay; type: functional, A/Viet Nam/1203/2004(H5N1)
Influenza A virus [34] = assay: Antiviral activity against Influenza A virus Wisconsin/67/2005/H3N2 infected MDCK cells after 42 to 46 hrs by neutral red dye uptake assay; type: functional, organism-based, Influenza A virus (A/Wisconsin/67/2005(H3N2)); details: mdck; procedure, shortened: as §5
[35] = Selectivity ratio of IC50 for MDCK cells to EC50 for inhibition of virus-induced cytopathic effect of Influenza B virus Malaysia/2506/2004; type: cell-based; details: dog, mdck; procedure, shortened: as §2
[36] = Selectivity ratio of IC50 for MDCK cells to EC90 for Influenza A virus Hong Kong/213/2003/H5N1 by virus yield reduction assay; type: ADME, cell-based; details: dog, mdck; procedure, shortened: as §6
Influenza A virus [37] = assay: Antiviral activity against Influenza A virus California/07/2009 /H1N1 infected MDCK cells after 3 days by virus yield reduction assay; type: functional, A/California/07/2009(H1N1)
[38] = Selectivity ratio of IC50 for MDCK cells to EC50 for Influenza A virus Gull/PA/4175/83/H5N1 by neutral red dye uptake assay; type: ADME, cell-based; details: dog, mdck; procedure, shortened: as §3
H5N1 subtype [39] = assay: Antiviral activity against Influenza A virus Gull/PA/4175/83/H5N1 infected MDCK cells after 42 to 46 hrs by neutral red dye uptake assay; type: functional, organism-based, Influenza A virus (A/gull/Pennsylvania/4175/83(H5N1)); details: mdck
Influenza A virus [40] = assay: Antiviral activity against Influenza A virus Vietnam/1203/ 2004H/H5N1 infected MDCK cells after 42 to 46 hrs by neutral red dye uptake assay; type: functional, organism-based, A/Viet Nam/1203/2004(H5N1); details: mdck
[41] = Selectivity ratio of IC50 for MDCK cells to EC50 for Influenza A virus Vietnam/1203/ 2004H/H5N1 by neutral red dye uptake assay; type: ADME, cell-based; details: dog, mdck; procedure, shortened: as §3
[42] = Selectivity ratio of IC50 for MDCK cells to EC50 for inhibition of virus-induced cytopathic effect of Influenza A virus Solomon Islands/03/2006/H1N1; type: cell-based; details: dog, mdck; procedure, shortened: as §2
[43] = Selectivity ratio of IC50 for MDCK cells to EC90 for Influenza A virus Vietnam/1203/ 2004H/H5N1 by virus yield reduction assay; type: ADME, cell-based; details: dog, mdck; procedure, shortened: as §6
[44] = Selectivity ratio of IC50 for MDCK cells to EC90 for Influenza A virus Solomon Islands/03/2006/H1N1 by virus yield reduction assay; type: ADME, cell-based; details: dog, mdck; procedure, shortened: as §6

In the case of `Nc1ccn([C@@H]2C[C@H](CO)[C@@H](O)[C@H]2O)c(=O)n1` (racemic), the EC50 [1] is reported as 1900 nM, the “Ratio IC50/EC50” value [2] is reported as over 173 and the “Ratio IC50/EC50” value [3] is reported as over 90. It also gave an EC50 (Influenza A virus [4]) of 1000 nM, an EC50 (H5N1 subtype [5]) of 2400 nM and an EC90 (H5N1 subtype [6]) of 2000 nM. The EC90 (Influenza A virus [7]) was 3500 nM, the EC50 (Influenza A virus [8]) was 1500 nM and the EC50 (Influenza B virus [9]) was 800 nM. The EC50 [10] was 2000 nM, the EC50 (H5N1 subtype [11]) was 5000 nM and the EC50 (Influenza B virus [12]) was 1300 nM. The “Ratio IC50/EC50” value [13] was over 318, the EC50 (Influenza A virus [14]) was 2800 nM and the “Ratio IC50/EC50” value [15] was over 414. The “Ratio IC50/EC50” value [16] was over 83, the “Ratio IC50/EC50” value [17] was over 148 and the “Ratio IC50/EC50” value [18] was over 376. The EC50 (H5N1 subtype [19]) was 1800 nM, the “Ratio IC50/EC50” value [20] was over 207 and the “Ratio IC50/EC50” value [21] was over 276. The EC90 [22] was 2300 nM, the Ratio [23] was over 24 and the “Ratio IC50/EC50” value [24] was over 218. For the same compound, the Ratio [25] was over 109, the “Ratio IC50/EC50” value [26] was over 230 and the Ratio [27] was over 118. The EC90 (H5N1 subtype [28]) was 17600 nM, the Ratio [29] was over 94 and the EC50 (H5N1 subtype [30]) was 1100 nM. It also gave an EC50 (Influenza A virus [31]) of 1900 nM, an EC90 (Influenza B virus [32]) of 3800 nM and an EC90 (Influenza A virus [33]) of 12100 nM. The EC50 (Influenza A virus [34]) was 4600 nM, the “Ratio IC50/EC50” value [35] was over 518 and the Ratio [36] was over 207. For the same compound, the EC90 (Influenza A virus [37]) was 4400 nM, the “Ratio IC50/EC50” value [38] was over 296 and the EC50 (H5N1 subtype [39]) was 1400 nM. The EC50 (Influenza A virus [40]) was 2900 nM, the “Ratio IC50/EC50” value [41] was over 143 and the “Ratio IC50/EC50” value [42] was over 218. The Ratio [43] was over 34 and the Ratio [44] was over 180.
